Experimental data published in ChEMBL document CHEMBL1128551, “Decapeptide agonists of human C5a: the relationship between conformation and neutrophil response” (J Med Chem, 1995).
Where a SMILES comes first, the peptide text is derived from it.

What follows are compounds tested against T1, C5a anaphylatoxin chemotactic receptor 1 (Homo sapiens, UniProt P21730) (assay: Release of beta-glucuronidase from human polymorphonuclear leukocytes(PMN)).
T1 sequence (P21730 whole entry): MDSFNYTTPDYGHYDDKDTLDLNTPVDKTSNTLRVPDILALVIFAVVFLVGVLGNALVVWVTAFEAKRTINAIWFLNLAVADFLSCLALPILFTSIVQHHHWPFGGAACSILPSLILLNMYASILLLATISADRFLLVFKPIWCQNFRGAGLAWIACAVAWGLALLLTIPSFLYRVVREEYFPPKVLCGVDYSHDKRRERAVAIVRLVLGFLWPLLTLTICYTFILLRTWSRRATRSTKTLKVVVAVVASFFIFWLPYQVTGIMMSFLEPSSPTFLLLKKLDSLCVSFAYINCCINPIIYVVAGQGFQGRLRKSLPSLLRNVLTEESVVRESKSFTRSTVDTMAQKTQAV
Type: functional
Procedure, shortened: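 Human PMNs pretreated with cytochalasin B (5 μg/mL, 10 min, 37 °C). 10^6 cells incubated with stimulant 60 min at 37 °C, then centrifuged. Supernatant reacted with 0.01 M p-nitrophenyl β-D-glucuronide in 0.1 M sodium acetate pH 4 for 18 h, in triplicate. Stopped with 0.4 M glycine pH 10. EC50 from dose-response.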
For `CSCC[C@H](NC(=O)[C@H](CC(=O)O)NC(=O)[C@H](CCCCN)NC(=O)[C@H](Cc1ccccc1)NC(=O)[C@H](CO)NC(=O)[C@@H](N)Cc1ccc(O)cc1)C(=O)N[C@@H](CCC(N)=O)C(=O)N[C@@H](CC(C)C)C(=O)N1CCC[C@H]1C(=O)N[C@@H](CCCNC(=N)N)C(=O)O`, the EC50 was over 1000 µM.
`CSCC[C@H](NC(=O)[C@H](CC(=O)O)NC(=O)[C@H](CCCCN)NC(=O)[C@H](Cc1ccccc1)NC(=O)[C@H](CO)NC(=O)[C@@H](N)Cc1ccc(O)cc1)C(=O)N1CCC[C@H]1C(=O)N[C@@H](C)C(=O)NCC(=O)N[C@@H](CCCNC(=N)N)C(=O)O` showed an EC50 of 680 µM.
`CC(C)C[C@H](NC(=O)[C@@H]1CCCN1C(=O)[C@H](C)NC(=O)[C@H](CC(=O)O)NC(=O)[C@H](CCCCN)NC(=O)[C@H](Cc1ccccc1)NC(=O)[C@H](CO)NC(=O)[C@@H](N)Cc1ccc(O)cc1)C(=O)NCC(=O)N[C@@H](CCCNC(=N)N)C(=O)O` gave an EC50 of 207 µM.
`CSCC[C@H](NC(=O)[C@H](CC(=O)O)NC(=O)[C@H](CCCCN)NC(=O)[C@H](Cc1ccccc1)NC(=O)[C@H](CO)NC(=O)[C@@H](N)Cc1ccc(O)cc1)C(=O)N1CCC[C@H]1C(=O)N[C@@H](CC(C)C)C(=O)NCC(=O)N[C@@H](CCCNC(=N)N)C(=O)O` gave an EC50 of 80 µM.
Compound `CC(C)C[C@H](NC(=O)[C@@H]1CCCN1C(=O)[C@H](CS)NC(=O)[C@H](CC(=O)O)NC(=O)[C@H](CCCCN)NC(=O)[C@H](Cc1ccccc1)NC(=O)[C@H](CO)NC(=O)[C@@H](N)Cc1ccc(O)cc1)C(=O)N[C@@H](CS)C(=O)N[C@@H](CCCNC(=N)N)C(=O)O` (H-YSFKDCPLCR-OH) has an EC50 of over 1000 µM.
Compound H-ISHKDMQLGR-OH has an EC50 of 0.0123 µM.
H-YSFKDCPLGR-OH gave an EC50 of over 1000 µM.
Work on H-YSFKDMQLGR-OH yielded an EC50 of 520 µM.
H-YSFKDMQPGR-OH gave an EC50 of 42 µM.
H-YSFKGLLLGR-OH gave an EC50 of 27.7 µM.
For H-YSFKGMLLGR-OH, the EC50 was 70 µM.
